According to article PMC12040810 (AMB Express, 2025):
In brackets after ≈: the same amount, converted by molar mass. Several values for one entry are separate records, joined by “and”; a condition that tells them apart may be missing. Equal values may be shown once.

Experiments:
human blood suspension = test: Hemolytic assay, spectrophotometric, free hemoglobin at 540 nm; format: cell-based
L929 cell line = test: Cell toxicity assay; format: cell-based
[1] = Biochemical analysis of serum AST and ALT; format: in vivo, BALB/c mice; conditions: for level of AST: serum, after treatment, P = 0.072
Summary of the method: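 Female BALB/c mice (about 20 g, 6–7 weeks), 5 per group, were infected subcutaneously at the tail base with L. major promastigotes and then given topical ointment treatments. After 28 days, serum was drawn and AST and ALT were measured with a commercial kit. The manufacturer's normal ranges were ALT 75–90 IU/l and AST 125–155 IU/l.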

L. major promastigotes = test: In vitro anti-promastigote activity, viability by eosin 0.1% vital stain; format: cell-based; conditions: Leishmania major, 48 h
Summary of the method: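 L. major promastigotes (strain MRHO/IR/75/ER) were kept in RPMI 1640 (pH 7.4) with 20% FBS, 25 mM HEPES and penicillin/streptomycin at 24 °C, passaged every 3 days. Log-phase cells (100 µl at 1 × 10^6/ml) received 100 µl of test compound solution; PBS was the negative control. Plates were held at 26 °C.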

L. major = test: In vivo anti-leishmanial effects, lesion size after topical ointment treatment; set-up: species or system BALB/c mice; conditions: group receiving amphotericin B
Summary of the method: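 Female BALB/c mice (about 20 g, 6–7 weeks), 5 per group, were injected subcutaneously at the tail base with 1.5 × 10^6 stationary-phase L. major promastigotes. Nodules and ulcers formed by day 21, and lesion amastigotes were confirmed by microscopy at 1000×. Topical ointments were given over 28 days, with vehicle ointment or PBS as controls. Lesion diameter was measured weekly with a dial micrometer before and after treatment.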

[2] = 12 h, composition as in the label, concentration of controls not given
[3] = 24 h, composition as in the label, concentration of controls not given
[4] = 48 h, composition as in the label, concentration of controls not given
[5] = 6 h, composition as in the label, concentration of controls not given

Compound	Hemolytic activity (%) ± SD (human blood suspension; [2])	Hemolytic activity (%) ± SD (human blood suspension; [3])	Hemolytic activity (%) ± SD (human blood suspension; [4])	Cytotoxic activity (%) ± SD (L929 cell line; [5])	Cytotoxic activity (%) ± SD (L929 cell line; [2])	Cytotoxic activity (%) ± SD (L929 cell line; [3])	level of AST [1]	Hemolytic activity (%) ± SD (human blood suspension; 12 h, amphotericin B 500 µg/ml)	Hemolytic activity (%) ± SD (human blood suspension; 24 h, amphotericin B 500 µg/ml)	Hemolytic activity (%) ± SD (human blood suspension; 48 h, amphotericin B 500 µg/ml)	Cytotoxic activity (%) ± SD (L929 cell line; 6 h, amphotericin B 500 µg/ml)	Cytotoxic activity (%) ± SD (L929 cell line; 12 h, amphotericin B 500 µg/ml)	Cytotoxic activity (%) ± SD (L929 cell line; 24 h, amphotericin B 500 µg/ml)	toxicity in the MTT assay (L929 cell line; in words, chitosan at 10, 50, and 100 mg/ml)	IC50 (L. major promastigotes)	toxicity judged by AST and ALT ([1]; blood samples after 28 days, in words)	wound size after 28 days (L. major; after 28 days of treatment)	wound size before treatment (L. major; before treatment)
CNC[C@H](O)[C@@H](O)[C@H](O)[C@H](O)CO.[O]=[Sb](=[O])[OH] [Glucantime]	15.6 ± 0.5%	18.6 ± 0.6%	20.3 ± 0.8%	0.43 ± 0.002%	0.38 ± 0.01%	0.35 ± 0.02%	higher compared to the other treatment groups											
C[C@@H]1[C@H](O)[C@@H](C)/C=C/C=C/C=C/C=C/C=C/C=C/C=C/[C@H](O[C@@H]2O[C@H](C)[C@@H](O)[C@H](N)[C@@H]2O)C[C@@H]2O[C@](O)(C[C@@H](O)C[C@@H](O)[C@H](O)CC[C@@H](O)C[C@@H](O)CC(=O)O[C@H]1C)C[C@H](O)[C@H]2C(=O)O [Amphotericin B]							higher compared to the other treatment groups	13.9% and 13.9 ± 0.4%	17.9% and 17.9 ± 0.9%	18.4% and 18.4 ± 0.9%	0.43 ± 0.03%	0.41 ± 0.07%	0.41 ± 0.04%	significantly lower than those of cisplatin	256 µg/mL (≈ 277 µM)	highest drug toxicity	1.59 mm	15.71 mm
Triton X100	90.1 ± 4.5%	99.4 ± 0.5%	100 ± 0.0%	0.14±-0.002%	0.11 ± 0.02%	0.11 ± 0.006%												
